Values after ≈ are worked out from the molar mass of the structure shown.

Series [1] can be described thus: Dissociation constant, pKa of the compound. It is filed as physicochemical.
Series [2] in a line: Half life of the compound. Type of series: ADME. An outline of the steps: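 Hydrolysis in aqueous buffer, followed by UV absorbance in a cuvette at about 10^-5 M final substrate. For the phenol derivatives, runs were at 46 °C in pH 8.8 buffer because hydrolysis at 32 °C was too slow. Half-lives were taken from plots of log(A∞ − At), or its negative, versus time.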
The nature of series [3]: Ratio for partition coefficient, log K in IPM to buffer at pH 4. Type of series: physicochemical. The conditions noted are these: IPM/pH 4.0 buffer.
A short description of series [4]: Aqueous solubility of the compound. Particulars: water. Type of series: physicochemical.
Series [5] in a line: Solubility in IPM. It is filed as physicochemical.

For `COC(=O)N(C)COc1ccc(C#N)cc1`, in series [1], the pKa (in general, the negative logarithm of the acid dissociation constant) is 7.95. Moreover, the half-life (as a rule, how long it takes for the measured level to halve) in series [2] was 2.48 h.

With `COC(=O)N(C)CSc1[nH]cnc2ncnc1-2`, the pKa in series [1] was 7.5. For the same molecule, the half-life in series [2] came to 0.317 h. Besides, the “log K” value in series [3] was 0.03. The solubility (usually the dissolved amount per volume that the medium holds) in series [4] turned out to be 1450 µM (≈ 367 µg/mL); in series [5] (IPM, read-out: Solubility), 1350 µM (≈ 342 µg/mL).

`COC(=O)N(C)Cn1cnc2c1c(=O)n(C)c(=O)n2C` displayed a pKa in series [1] of 8.6. Further, the half-life in series [2] came out at 7 h. The “log K” value in series [3] is reported as -0.04. Besides, the solubility came out at 9330 µM (≈ 2620 µg/mL) in series [4] and 2690 µM (≈ 757 µg/mL) in series [5] (IPM, read-out: Solubility).

For the molecule `CC(=O)Nc1ccc(O)cc1` [ACETAMINOPHEN], in series [3], the “log K” value is -1.72. Besides, the solubility amounted to 100000 µM (≈ 15100 µg/mL) in series [4] and 1910 µM (≈ 289 µg/mL) in series [5].

Molecule `COC(=O)N(C)COc1ccc(C=O)cc1` showed a pKa in series [1] of 7.66. The molecule further displayed a half-life in series [2] of 1.25 h.

The molecule `CCOC(=O)c1ccc(N(COc2ccc([N+](=O)[O-])cc2)C(=O)OC)cc1` registered a half-life in series [2] of over 24 h.

In turn, `COC(=O)N(C)COC(=O)c1ccc(N(C)C)cc1` registered a pKa in series [1] of 5.03. In series [2], the half-life amounted to 0.00367 h.

As to `COC(=O)N(COc1ccc([N+](=O)[O-])cc1)c1ccc(OC)cc1`, in series [2], the half-life worked out at 6.67 h.

For `COC(=O)c1ccc(OCN(C)C(=O)OC)cc1`, the pKa in series [1] is 8.47. In addition, in series [2], the half-life is 4.83 h.

As for `Cn1c(=O)c2[nH]cnc2n(C)c1=O.O` [THEOPHYLLINE], the “log K” value in series [3] is on record as -0.51. In addition, the solubility in series [4] worked out at 46000 µM; in series [5] (IPM, read-out: Solubility), 340 µM.

As to `COC(=O)N(C)COc1ccc(NC(C)=O)cc1`, in series [1], the pKa was found to be 9.5. Further, in series [2], the half-life is 60 h. Moreover, the “log K” value in series [3] is on record as -0.45. Besides, the solubility in series [4] stood at 45700 µM (≈ 11500 µg/mL); in series [5] (IPM, read-out: Solubility), 14100 µM (≈ 3560 µg/mL).

With `COC(=O)N(C)COc1ccccc1C=O`, the pKa in series [1] amounted to 6.79. For the same molecule, the half-life in series [2] worked out at 0.2 h.

With `COC(=O)N(C)COc1ccc([N+](=O)[O-])cc1`, the pKa in series [1] was 7.14. In series [2], this molecule registered a half-life of 0.367 h.

Molecule `COC(=O)N(COc1ccc([N+](=O)[O-])cc1)c1ccccc1` registered a half-life in series [2] of 8.65 h.

Take `COC(=O)N(C)COc1ccc(C(C)=O)cc1`: the pKa in series [1] amounted to 8.05. This molecule also showed a half-life in series [2] of 3.15 h.

As for `Sc1ncnc2nc[nH]c12` [MERCAPTOPURINE ANHYDROUS], the “log K” value in series [3] was -1.75. Besides, the solubility worked out at 1120 µM (≈ 170 µg/mL) in series [4] and 20 µM (≈ 3.04 µg/mL) in series [5] (IPM, read-out: Solubility).
